Measured values from PubChem BioAssay AID2097 (Broad Institute, 2009).
About 120 (0.04%) of roughly 300,000 compounds were called active.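 Rule for the calls: active = more than half of replicate wells score below -50%, meaning over 50% inhibition versus plate controls; inconclusive = some replicates but at most half score below -50%; inactive = no replicate scores below -50%.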 This excerpt belongs to a sample that is enriched for actives.

target: Glycogen synthase kinase-3 beta (Homo sapiens) (UniProt P49841); assay: blockers of GSK3B enzyme activity – biochemical, cell-free homogeneous, HTS, primary screen (AID 2097); conditions: GST-GSK3beta kinase, ADP-Glo luminescence, 60 min; at 10 µM; active compounds read low;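 note: 0% = median DMSO wells and -100% = median GW8510 positive control wells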
Summary of the method: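 Test system – GST-tagged human GSK3beta kinase, cell-free · Incubation – 60 min enzyme reaction, room temperature · Signal – ADP-Glo luminescence · Also added – peptide substrate and ATP at 25 µM · Controls – DMSO neutral wells and GW8510 at 20 µM as positive · Buffer or medium – Tris/MgCl2 kinase buffer · Measure – Luminescence-derived activity versus plate DMSO and GW8510 wells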

Chain of Glycogen synthase kinase-3 beta (Homo sapiens) (P49841 whole entry, looked up): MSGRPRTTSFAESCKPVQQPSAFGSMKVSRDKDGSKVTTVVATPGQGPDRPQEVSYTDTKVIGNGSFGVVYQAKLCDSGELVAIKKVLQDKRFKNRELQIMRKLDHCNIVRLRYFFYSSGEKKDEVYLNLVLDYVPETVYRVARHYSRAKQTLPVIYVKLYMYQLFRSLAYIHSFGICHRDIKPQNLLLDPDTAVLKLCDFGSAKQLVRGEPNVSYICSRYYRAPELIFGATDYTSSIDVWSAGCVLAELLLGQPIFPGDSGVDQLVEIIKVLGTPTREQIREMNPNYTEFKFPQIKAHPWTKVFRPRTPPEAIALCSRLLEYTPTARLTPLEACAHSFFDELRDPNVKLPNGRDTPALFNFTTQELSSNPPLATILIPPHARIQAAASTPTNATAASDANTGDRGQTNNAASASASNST

Activity score (negative = inhibition), inactive:
COCc1ccc(C(=O)N2CCc3c([nH]c4ccccc34)C2c2ccccn2)s1 (configuration not stated) 1.6%
COc1ccc(S(=O)(=O)NCCCCOc2ccc(Cl)cc2)cc1 -0.131%
COc1ccc(CNS(=O)(=O)c2cc3c4c(c2)CCN4C(=O)CC3)cc1 0.199%
CCCCn1c(=O)c(CCC(=O)OCC(=O)Nc2ccc(C)c(Cl)c2)nc2ccccc21 -3%
O=C(NCc1ccco1)C1CCCN1S(=O)(=O)c1ccccc1C(F)(F)F (configuration not stated) 1.38%
O=C(Cc1ccccc1)NCC1OCCc2ccccc21 (configuration not stated) 1.24%
CC1CN(c2nc(Nc3ccccc3)nc(N)c2[N+](=O)[O-])CC(C)O1 (configuration not stated) -27.9%
NNC(=O)c1nnn(-c2nonc2N)c1CN1CCCC1 2.11%
CC(OC(=O)c1ccc(S(=O)(=O)N2CCOCC2)cc1)c1ccccc1 (configuration not stated) -0.509%
O=CN1CCN(C(=O)c2ccc3c(c2)OCO3)CC1 2.93%
Nc1cccnc1Sc1ccccc1 -4.02%
CCC(C(=O)OCC(=O)Nc1ccccc1-c1ccccc1)c1ccccc1 (configuration not stated) 0.894%
COc1ccc(CCc2nc(-c3cccs3)no2)cc1 2.12%
CCn1cc(C(=O)NCCC(=O)NCCO)c(=O)c2cc3c(cc21)OCO3 -2.21%
Oc1c(Cl)cc(Cl)cc1/C=N/c1ncn[nH]1 0.992%
Cc1cc(C)c(-c2csc(NC(=O)CCCc3nc4ccccc4c(=O)[nH]3)n2)c(C)c1 2.17%
N/C(=N\OC(=O)CCCC(=O)O)c1ncc(C(F)(F)F)cc1Cl 1.16%
COc1ccc(C(=O)NC(C)Cn2nc(C)cc2C)cc1OC1CCN(C(C)=O)CC1 (configuration not stated) -1.16%
CCCCC1S/C(=N/N=C/c2cccs2)NC1=O (configuration not stated) 0.416%
Cc1ccc(NC(=O)Cn2cccc2C2=NC(c3ccccc3)CO2)c(C)c1 (configuration not stated) -1.16%
CCNC(=S)N(CCN(CC)CC)Cc1cc2cc3c(cc2[nH]c1=O)OCCO3 1.49%
CC(=O)N1CCSc2ccc(S(=O)(=O)N3CCC(C)CC3)cc21 1.34%
CC(=O)Nc1ccccc1OC(C)C(=O)N1CCC(C)CC1 (configuration not stated) 0.974%
COCCCNC(=O)CNC(=S)N(Cc1cc(OC)c(OC)c(OC)c1)C1CCCC1 -1.22%
CN(C)S(=O)(=O)c1ccc(N2CCCC2)c(C(=O)Nc2ccc(Br)cc2F)c1 3.14%
COC(=O)c1c(C(=O)OC)c(-c2cccc(C)c2)n2c1CS(=O)C2 (configuration not stated) -0.0395%
CC(=O)c1ccc(NC(=S)N(Cc2ccccc2)C(C)C2CC2)cc1 (configuration not stated) -0.731%
COc1ccc(-c2ccc(OC(=O)NC3CCS(=O)(=O)C3)cc2)cc1 (configuration not stated) 1.32%
Cc1ccc(C2=NN(C)c3nc4ccccc4n3C2)cc1 1.54%
Cc1ccc([N+](=O)[O-])cc1S(=O)(=O)N1CCCN(C)CC1 -1.01%
CCO[C@@H]1OC(C(=O)NC2CC2)=C[C@H](C)[C@H]1CCCO 1.19%
COc1ccccc1C(=O)N(C1=NC(C)CS1)c1ccc(Cl)cc1 (configuration not stated) 6.2%
CCOc1ccccc1C(=O)NC1CC2CCCC(C1)N2Cc1ccccc1 (configuration not stated) 1.55%
O=C(CCN1C(=O)c2ccccc2C1=O)NNC(=O)c1ccc(Cl)cc1Cl 1.29%
COc1ccc(N(CC(=O)N2CCCCCC2)S(=O)(=O)c2ccccc2)cc1 -4.12%
Cc1cc(/C=N/Nc2ccc([N+](=O)[O-])cn2)c(C)n1-c1cccc(C(=O)O)c1 -14.7%
O=[N+]([O-])c1ccc(NCCCN2CCOCC2)c(Cl)c1 -5.04%
Cc1nnc(C)c2c(C)n(N)c(C)c12 1.96%
Cc1cccc(NC(=O)C2CC(=O)OC23CCCC3)c1 (configuration not stated) 2.08%
COc1ccc(C(=O)C2CCCN(C(=O)c3ccc(OC)o3)C2)c(C)c1 (configuration not stated) 0.0837%
CCS(=O)(=O)N1CCC(N2CCN(c3ccccc3)CC2)CC1 1%
Cc1c(NC(=S)NC(=O)CCc2ccccc2)c(=O)n(-c2ccccc2)n1C 0.697%
COc1ccccc1C(=O)Nc1ccnn1C1CCN(C(=O)C(C)(C)C)CC1 -0.909%
O=S(=O)(NC1CC1)c1ccc(F)c(F)c1 1.68%
Cc1csc(NC(=O)CSc2nc(=O)cc(N)n2-c2ccc(F)cc2)n1 1.17%
CC(=O)N1CC[n+]2c(-c3ccc([N+](=O)[O-])cc3)csc21 -0.11%
COc1ccc(NC(=O)C2CCC(CNS(=O)(=O)c3csc(C(N)=O)c3)CC2)cc1OC (configuration not stated) 2.83%
CC(C)c1ccc(NC(=O)CCN2C(=O)c3ccc([N+](=O)[O-])cc3C2=O)cc1 -3.13%
CCN(CC)S(=O)(=O)c1ccc2c3c(cccc13)C(=O)S2 -2.37%
O=C(CSc1ccc(-c2ccc(-n3cccn3)cc2)nn1)Nc1ccc([N+](=O)[O-])cc1 -1.44%
O=C(C1CCN(S(=O)(=O)Cc2ccccc2)CC1)N1CCCc2ccccc21 4.16%
CCc1cccc(NC(=S)N(CCN(C)C)C2CCN(C(C)C)CC2)c1 1.7%
O=C(NCCNc1ccc([N+](=O)[O-])cc1Cl)c1ccccc1F -5.43%
Cc1ccc(S(=O)(=O)/N=S(\C)C(C)C)cc1 (configuration not stated) -3.78%
CC1CC2=C(CC1/C=N/NC(N)=S)C(C)(C)CCC2 (configuration not stated) -1.32%

Activity score (negative = inhibition), active:
OCCCNc1nccc(-c2cc(Nc3cccc(Cl)c3)ncn2)n1 -98.4%
Nc1nc(NCCCN2CCOCC2)nc(Nc2ccccc2)c1[N+](=O)[O-] -73.5%
